How the values were obtained:
[1] = target: Endothelin-1 receptor (Homo sapiens) (UniProt P25101); test: Binding affinity to recombinant human ETA receptor at 10 uM relative to control
In short: (§1)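 Broad radioligand-binding and enzyme screening panel covering 42 targets (biogenic amine and neuropeptide receptors, ion channels, neurotransmitter transporters, acetylcholinesterase). Single test concentration of 10 μM. Results expressed as binding relative to control, with a hit defined as >50% of control.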

[2] = target: Tyrosine-protein kinase Lck (Homo sapiens) (UniProt P06239); test: Inhibition of recombinant full length His-tagged human Lck expressed in baculovirus at 1 uM by FRET assay relative to control
[3] = target: Serine/threonine-protein kinase DCLK2 (Homo sapiens) (UniProt Q8N568); test: Inhibition of full length recombinant GST-tagged human DCAMKL2 expressed in baculovirus expression system at 1 uM by FRET assay relative to control
[4] = target: Sodium-dependent dopamine transporter (Homo sapiens) (UniProt Q01959); test: Binding affinity to recombinant human dopamine transporter at 10 uM relative to control; in short: as §1
[5] = target: Homeodomain-interacting protein kinase 2 (Homo sapiens) (UniProt Q9H2X6); test: Inhibition of recombinant GST-tagged human HIPK2 catalytic domain expressed in baculovirus expression system at 1 uM by FRET relative to control
In short: (§2)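 Single-point screen at 1 μM compound in a 220-kinase panel run by Life Technologies (SelectScreen). Z′-LYTE format: phosphorylation of a labeled peptide substrate read by FRET. Values are reported as percent inhibition.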

[6] = target: 3-phosphoinositide-dependent protein kinase 1 (Homo sapiens) (UniProt O15530); test: Inhibition of recombinant full length His-tagged human PDK1 expressed in baculovirus expression system at 1 uM by FRET assay relative to control
[7] = target: Serine/threonine-protein kinase 3 (Homo sapiens) (UniProt Q13188); test: Inhibition of recombinant full length GST-tagged human MST2 expressed in baculovirus at 1 uM by FRET assay relative to control
In short: (§3)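 Single-concentration screen at 1 μM in Life Technologies SelectScreen, across a 220-kinase panel. Z′-LYTE format measures phosphorylation of a labeled peptide by FRET. Results are reported as percent inhibition.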

[8] = target: Adenosine receptor A2a (Homo sapiens) (UniProt P29274); test: Binding affinity to recombinant human A2A adenosine receptor at 10 uM relative to control; in short: as §1
[9] = target: Ephrin type-A receptor 8 (Homo sapiens) (UniProt P29322); test: Inhibition of recombinant GST-tagged human EphA8 cytoplasmic domain expressed in baculovirus expression system at 1 uM by FRET assay relative to control; in short: as §2
[10] = target: Mast/stem cell growth factor receptor Kit (Homo sapiens) (UniProt P10721); test: Inhibition of recombinant GST/His-tagged human KIT cytoplasmic domain (544 to 976 residues) at 1 uM by FRET assay relative to control; in short: as §2
[11] = target: Dual specificity protein kinase CLK1 (Homo sapiens) (UniProt P49759); test: Inhibition of recombinant human GST-tagged CLK1 catalytic domain(129 to 484 residues)expressed in Escherichia coli at 1 uM by FRET assay relative to control
[12] = target: Tyrosine-protein kinase Tec (Homo sapiens) (UniProt P42680); test: Inhibition of recombinant full length His-tagged human TEC cytoplasmic domain expressed in baculovirus expression system at 1 uM by FRET assay relative to control
[13] = target: CDK7/Cyclin H/MNAT1 (Homo sapiens) (UniProt P51946+P50613+P51948); test: Inhibition of recombinant full length His-tagged human CDK7/cyclin H/MNAT1 expressed in baculovirus expression system at 1 uM by FRET assay relative to control
Homo sapiens = species on record: Homo sapiens; test: Binding affinity to L-type calcium channel dihydropyridine binding site (unknown origin) receptor at 10 uM relative to control; in short: as §1
[14] = target: Vascular endothelial growth factor receptor 2 (Homo sapiens) (UniProt P35968); test: Inhibition of recombinant His-tagged human KDR cytoplasmic domain (789 to 1356 residues) expressed in baculovirus expression system at 1 uM by FRET assay relative to control; in short: as §2
[15] = target: cGMP-dependent protein kinase 1 (Homo sapiens) (UniProt Q13976); test: Inhibition of PKG1alpha (unknown origin) at 1 uM by FRET assay relative to control
[16] = target: Sodium-dependent serotonin transporter (Homo sapiens) (UniProt P31645); test: Binding affinity to 5HT transporter (unknown origin) at 10 uM relative to control; in short: as §1
[17] = target: Tyrosine-protein kinase CSK (Homo sapiens) (UniProt P41240); test: Inhibition of full length recombinant His-tagged human CSK cytoplasmic domain expressed in Escherichia coli at 1 uM by FRET assay relative to control
[18] = system: Epidermal growth factor receptor (Homo sapiens), P00533 [L858R,T790M]; test: Inhibition of recombinant GST-tagged human EGFR cytoplasmic domain (668 to 1210 residues) T790M/L858R double mutant expressed in baculovirus expression system at 1 uM by FRET assay relative to control
In short: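 Part of a 220-kinase panel run at a single concentration of 1 μM. Z′-LYTE format: phosphorylation of a labelled peptide read by FRET. Values reported as percent inhibition.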

[19] = target: Rho-associated protein kinase 2 (Homo sapiens) (UniProt O75116); test: Inhibition of recombinant N-terminal GST-tagged human ROCK2 catalytic domain (1 to 552 residues) expressed in baculovirus expression system at 1 uM by FRET assay relative to control; in short: as §3
[20] = target: SRSF protein kinase 1 (Homo sapiens) (UniProt Q96SB4); test: Inhibition of recombinant full length His-tagged human SRPK1 expressed in baculovirus expression system at 1 uM by FRET assay relative to control
[21] = target: Protein kinase C epsilon type (Homo sapiens) (UniProt Q02156); test: Inhibition of recombinant full length human PKCepsilon expressed in baculovirus expression system at 1 uM by FRET assay relative to control
[22] = target: Serine/threonine-protein kinase N1 (Homo sapiens) (UniProt Q16512); test: Inhibition of full length recombinant GST-tagged human PRK1 expressed in baculovirus expression system at 1 uM by FRET assay relative to control
[23] = target: Serine/threonine-protein kinase 17A (Homo sapiens) (UniProt Q9UEE5); test: Inhibition of full length recombinant GST-tagged human DRAK1 expressed in baculovirus expression system at 1 uM by FRET assay relative to control
[24] = target: G protein-coupled receptor kinase 6 (Homo sapiens) (UniProt P43250); test: Inhibition of recombinant full length GST-tagged human GRK6 expressed in baculovirus expression system at 1 uM by FRET relative to control; in short: as §3
[25] = target: Serine/threonine-protein kinase 25 (Homo sapiens) (UniProt O00506); test: Inhibition of recombinant full length GST-tagged human YSK1 expressed in baculovirus expression system at 1 uM by FRET assay relative to control
[26] = target: Mitogen-activated protein kinase 11 (Homo sapiens) (UniProt Q15759); test: Inhibition of recombinant full length His-tagged human p38beta expressed in baculovirus expression system at 1 uM by FRET assay relative to control

Dual specificity protein kinase CLK1 (Homo sapiens), sequence (P49759 whole entry, looked up, the tested form may be a part): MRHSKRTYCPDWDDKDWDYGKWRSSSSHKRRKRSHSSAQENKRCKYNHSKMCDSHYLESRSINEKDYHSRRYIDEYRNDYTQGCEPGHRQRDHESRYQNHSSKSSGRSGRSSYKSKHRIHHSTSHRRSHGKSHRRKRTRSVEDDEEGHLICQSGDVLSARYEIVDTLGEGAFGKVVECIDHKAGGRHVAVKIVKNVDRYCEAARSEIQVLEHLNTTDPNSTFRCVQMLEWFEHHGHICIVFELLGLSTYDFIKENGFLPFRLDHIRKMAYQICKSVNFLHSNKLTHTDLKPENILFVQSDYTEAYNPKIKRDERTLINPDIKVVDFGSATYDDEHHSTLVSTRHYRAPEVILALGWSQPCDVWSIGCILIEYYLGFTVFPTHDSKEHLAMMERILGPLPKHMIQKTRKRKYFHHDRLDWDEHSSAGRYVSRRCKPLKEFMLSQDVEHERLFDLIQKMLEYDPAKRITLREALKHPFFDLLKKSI
SRSF protein kinase 1 (Homo sapiens), sequence (Q96SB4 whole entry): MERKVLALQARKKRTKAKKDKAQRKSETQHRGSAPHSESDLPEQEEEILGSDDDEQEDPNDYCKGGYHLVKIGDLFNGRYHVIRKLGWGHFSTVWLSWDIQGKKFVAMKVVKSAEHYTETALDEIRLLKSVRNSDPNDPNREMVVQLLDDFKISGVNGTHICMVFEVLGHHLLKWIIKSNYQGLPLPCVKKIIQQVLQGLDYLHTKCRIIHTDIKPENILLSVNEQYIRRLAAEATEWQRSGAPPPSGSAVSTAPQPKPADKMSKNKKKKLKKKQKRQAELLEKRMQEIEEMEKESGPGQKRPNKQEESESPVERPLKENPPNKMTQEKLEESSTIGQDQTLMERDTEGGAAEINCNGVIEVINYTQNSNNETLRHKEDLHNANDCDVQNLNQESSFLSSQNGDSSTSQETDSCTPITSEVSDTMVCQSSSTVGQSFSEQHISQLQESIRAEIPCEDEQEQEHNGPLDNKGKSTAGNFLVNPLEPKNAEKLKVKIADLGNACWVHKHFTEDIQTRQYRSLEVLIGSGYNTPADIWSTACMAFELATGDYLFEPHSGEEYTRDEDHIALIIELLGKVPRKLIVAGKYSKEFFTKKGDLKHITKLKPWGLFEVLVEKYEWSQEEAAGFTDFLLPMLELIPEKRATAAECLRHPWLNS
3-phosphoinositide-dependent protein kinase 1 (Homo sapiens), sequence (O15530 whole entry): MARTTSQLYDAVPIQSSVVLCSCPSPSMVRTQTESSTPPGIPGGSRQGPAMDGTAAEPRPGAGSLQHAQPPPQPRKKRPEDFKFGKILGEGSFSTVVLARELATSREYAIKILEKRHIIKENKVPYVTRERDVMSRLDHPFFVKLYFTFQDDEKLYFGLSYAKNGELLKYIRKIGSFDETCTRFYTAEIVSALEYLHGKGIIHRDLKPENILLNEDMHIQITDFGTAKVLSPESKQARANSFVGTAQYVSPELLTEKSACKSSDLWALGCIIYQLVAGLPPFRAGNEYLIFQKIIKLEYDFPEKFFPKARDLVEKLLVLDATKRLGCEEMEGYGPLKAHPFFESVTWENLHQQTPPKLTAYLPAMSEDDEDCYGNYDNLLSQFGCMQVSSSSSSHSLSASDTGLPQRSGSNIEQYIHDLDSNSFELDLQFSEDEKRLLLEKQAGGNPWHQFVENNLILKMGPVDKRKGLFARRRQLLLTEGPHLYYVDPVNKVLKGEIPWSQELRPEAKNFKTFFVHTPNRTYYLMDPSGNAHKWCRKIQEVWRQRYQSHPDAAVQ
Mast/stem cell growth factor receptor Kit (Homo sapiens), sequence (P10721 whole entry, the tested form may be a part): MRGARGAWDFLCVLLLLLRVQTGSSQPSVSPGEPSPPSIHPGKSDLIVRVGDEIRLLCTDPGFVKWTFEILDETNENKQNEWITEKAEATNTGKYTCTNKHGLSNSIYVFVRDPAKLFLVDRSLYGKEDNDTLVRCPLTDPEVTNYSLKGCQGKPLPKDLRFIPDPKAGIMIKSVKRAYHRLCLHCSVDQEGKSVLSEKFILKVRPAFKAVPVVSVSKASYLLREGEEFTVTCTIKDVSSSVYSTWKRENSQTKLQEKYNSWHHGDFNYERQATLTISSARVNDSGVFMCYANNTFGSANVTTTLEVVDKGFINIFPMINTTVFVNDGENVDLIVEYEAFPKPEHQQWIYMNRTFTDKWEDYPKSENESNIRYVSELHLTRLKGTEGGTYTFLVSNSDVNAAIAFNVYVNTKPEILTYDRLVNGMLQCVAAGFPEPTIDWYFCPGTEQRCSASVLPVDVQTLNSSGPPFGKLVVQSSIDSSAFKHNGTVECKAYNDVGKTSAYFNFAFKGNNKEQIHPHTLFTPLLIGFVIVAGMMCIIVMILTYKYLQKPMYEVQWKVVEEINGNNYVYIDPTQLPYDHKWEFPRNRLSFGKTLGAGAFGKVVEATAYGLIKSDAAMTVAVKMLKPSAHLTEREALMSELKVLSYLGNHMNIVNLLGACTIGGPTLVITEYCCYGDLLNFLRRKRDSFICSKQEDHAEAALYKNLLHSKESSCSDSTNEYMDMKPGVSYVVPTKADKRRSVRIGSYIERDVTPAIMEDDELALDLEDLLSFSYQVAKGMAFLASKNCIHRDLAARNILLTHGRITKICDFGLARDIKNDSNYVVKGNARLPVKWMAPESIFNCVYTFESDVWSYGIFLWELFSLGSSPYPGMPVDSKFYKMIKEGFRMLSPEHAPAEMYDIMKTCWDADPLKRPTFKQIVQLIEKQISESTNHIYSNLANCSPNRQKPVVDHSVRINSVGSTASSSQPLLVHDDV
Adenosine receptor A2a (Homo sapiens), sequence (P29274 whole entry, the tested form may be a part): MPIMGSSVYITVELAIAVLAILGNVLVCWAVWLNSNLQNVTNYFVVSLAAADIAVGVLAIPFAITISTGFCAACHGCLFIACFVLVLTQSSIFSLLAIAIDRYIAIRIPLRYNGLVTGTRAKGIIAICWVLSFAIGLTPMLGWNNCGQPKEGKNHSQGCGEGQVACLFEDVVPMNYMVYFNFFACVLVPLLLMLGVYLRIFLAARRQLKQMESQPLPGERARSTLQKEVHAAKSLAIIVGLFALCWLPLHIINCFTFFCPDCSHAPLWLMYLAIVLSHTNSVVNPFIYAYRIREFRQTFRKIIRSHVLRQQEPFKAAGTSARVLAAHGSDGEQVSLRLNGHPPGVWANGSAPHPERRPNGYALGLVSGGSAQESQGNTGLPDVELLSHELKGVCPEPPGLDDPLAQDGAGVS
Tyrosine-protein kinase Lck (Homo sapiens), sequence (P06239 2-509 limits assumed): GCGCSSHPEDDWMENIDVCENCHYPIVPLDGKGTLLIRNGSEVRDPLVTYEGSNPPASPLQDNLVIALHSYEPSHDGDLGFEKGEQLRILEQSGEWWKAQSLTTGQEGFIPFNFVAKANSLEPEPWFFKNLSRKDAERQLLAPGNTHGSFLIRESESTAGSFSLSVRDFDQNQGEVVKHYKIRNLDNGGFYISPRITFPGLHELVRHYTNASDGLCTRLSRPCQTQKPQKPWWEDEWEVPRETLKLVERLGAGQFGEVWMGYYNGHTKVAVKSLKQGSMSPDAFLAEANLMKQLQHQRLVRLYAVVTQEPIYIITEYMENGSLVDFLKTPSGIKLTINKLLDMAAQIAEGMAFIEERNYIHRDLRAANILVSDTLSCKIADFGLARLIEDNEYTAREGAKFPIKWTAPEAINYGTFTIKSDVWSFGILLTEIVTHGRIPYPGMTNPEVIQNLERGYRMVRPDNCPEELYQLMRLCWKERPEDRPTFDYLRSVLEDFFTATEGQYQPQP
Vascular endothelial growth factor receptor 2 (Homo sapiens), sequence (P35968 whole entry, the tested form may be a part): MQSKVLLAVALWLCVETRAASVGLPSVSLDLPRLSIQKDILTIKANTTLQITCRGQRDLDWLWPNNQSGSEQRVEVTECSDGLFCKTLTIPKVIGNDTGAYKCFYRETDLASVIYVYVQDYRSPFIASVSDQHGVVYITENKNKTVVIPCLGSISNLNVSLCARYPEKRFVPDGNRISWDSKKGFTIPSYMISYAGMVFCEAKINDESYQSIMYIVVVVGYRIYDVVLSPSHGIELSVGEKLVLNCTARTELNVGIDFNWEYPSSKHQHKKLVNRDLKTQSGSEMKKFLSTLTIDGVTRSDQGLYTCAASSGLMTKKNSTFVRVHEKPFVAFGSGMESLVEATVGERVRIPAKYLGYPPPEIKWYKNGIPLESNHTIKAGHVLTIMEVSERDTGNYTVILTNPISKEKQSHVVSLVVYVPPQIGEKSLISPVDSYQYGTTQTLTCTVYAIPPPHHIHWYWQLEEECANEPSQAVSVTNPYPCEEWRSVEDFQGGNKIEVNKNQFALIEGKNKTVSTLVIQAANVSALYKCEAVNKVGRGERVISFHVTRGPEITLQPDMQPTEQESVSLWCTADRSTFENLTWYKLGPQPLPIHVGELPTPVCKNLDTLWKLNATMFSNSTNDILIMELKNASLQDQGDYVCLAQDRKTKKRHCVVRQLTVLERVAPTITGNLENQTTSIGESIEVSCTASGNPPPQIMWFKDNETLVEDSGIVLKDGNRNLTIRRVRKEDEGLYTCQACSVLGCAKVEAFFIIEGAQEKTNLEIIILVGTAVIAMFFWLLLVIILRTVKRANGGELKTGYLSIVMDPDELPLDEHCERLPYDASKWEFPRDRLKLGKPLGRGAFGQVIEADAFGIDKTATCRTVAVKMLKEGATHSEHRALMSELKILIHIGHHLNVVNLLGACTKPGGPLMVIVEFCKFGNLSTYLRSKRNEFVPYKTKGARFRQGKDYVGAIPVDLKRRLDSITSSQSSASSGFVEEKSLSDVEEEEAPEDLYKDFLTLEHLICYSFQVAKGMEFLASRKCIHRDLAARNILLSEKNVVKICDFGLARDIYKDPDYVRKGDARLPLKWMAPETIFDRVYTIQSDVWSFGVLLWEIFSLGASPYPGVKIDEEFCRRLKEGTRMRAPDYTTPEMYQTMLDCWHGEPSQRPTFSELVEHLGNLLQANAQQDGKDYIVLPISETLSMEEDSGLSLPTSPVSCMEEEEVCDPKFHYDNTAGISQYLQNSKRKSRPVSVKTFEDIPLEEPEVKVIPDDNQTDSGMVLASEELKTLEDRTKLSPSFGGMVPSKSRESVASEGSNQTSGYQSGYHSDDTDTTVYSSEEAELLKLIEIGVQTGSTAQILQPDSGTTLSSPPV

| SMILES | Activity [1] | inhibition [2] | inhibition [3] | Activity [4] | inhibition [5] | inhibition [6] | inhibition [7] | Activity [8] | inhibition [9] | inhibition [10] | inhibition [11] | inhibition [12] | inhibition [13] | Activity (Homo sapiens) | inhibition [14] | inhibition [15] | Activity [16] | inhibition [17] | inhibition [18] | inhibition [19] | further results |
| --- | --- | --- | --- | --- | --- | --- | --- | --- | --- | --- | --- | --- | --- | --- | --- | --- | --- | --- | --- | --- | --- |
| Nc1ncc(-c2cc([C@H]3[C@@H]4CN(C5COC5)C[C@@H]43)n(CC3CC3)n2)cc1C(F)(F)F | > 50% | 36.1% | -0.8% | > 50% | 14.9% | -2.7% | 0% | > 50% | 18.6% | 6.5% | 2.1% | 4.8% | 15.7% | > 50% | 35% | -1.1% | > 50% | 14.8% | 8.2% | -7.5% | inhibition [20]: -1.7%; inhibition [21]: -5%; inhibition [22]: -8%; inhibition [23]: 7.5%; inhibition [24]: -4.2%; inhibition [25]: -3.8%; inhibition [26]: 2.5% |
| CC(C)n1nc(-c2cnc(N)c(OC(F)(F)F)c2)cc1[C@H]1[C@@H]2CN(C3COC3)C[C@@H]21 | > 50% | 7.5% | -1.6% | > 50% | 18% | 3.3% | 10.1% | > 50% | 8.7% | 23.9% | 1.8% | -1.5% | 28.6% | > 50% | 10.6% | 0.1% | > 50% | 6.8% | 9.8% | 7.2% | inhibition [20]: 1%; inhibition [21]: 1.9%; inhibition [22]: 5.3%; inhibition [23]: 5.2%; inhibition [24]: 2.5%; inhibition [25]: 8%; inhibition [26]: 9.3% |
